Results pooled from the literature.
Protocols differ between the studies behind these lines.
ABL1: Tyrosine-protein kinase ABL1 (ABL1, Homo sapiens, UniProt P00519)
ABL1 non-phosphorylated: Tyrosine-protein kinase ABL1, non-phosphorylated (ABL1, Homo sapiens, UniProt P00519)
ABL1 Y253F: Tyrosine-protein kinase ABL1 (ABL1, Homo sapiens, UniProt P00519, Y253F)
ABL1 Q252H phosphorylated: Tyrosine-protein kinase ABL1, phosphorylated (ABL1, Homo sapiens, UniProt P00519, Q252H)
ABL1 phosphorylated: Tyrosine-protein kinase ABL1, phosphorylated (ABL1, Homo sapiens, UniProt P00519)

SMILES | target | test | conditions | endpoint | value
C#Cc1cc(-c2cc(Nc3nc(N[C@@H](C)c4ccc(F)cn4)ncc3Cl)n[nH]2)ccc1C=O | Tyrosine-protein kinase ABL1 (ABL1, Homo sapiens, UniProt P00519, H396P) | enzyme activity, inhibitor | 0.2 µM | inhibition | 16.6%
[2H]c1cc(C)c(NC(=O)c2cnc(Nc3cc(N4CCCCC4)nc(C)n3)s2)c(Cl)c1 | ABL1 | enzyme activity, inhibitor | 1 nM | inhibition | 96%
N#Cc1ccc(NC(=O)Nc2ccccc2)cc1 | ABL1 non-phosphorylated | cell-free assay, competition with immobilised ligand | 25 µM | remaining binding | 83%
COc1ccc2[nH]c3c4[nH]c5ccc(OC)cc5c4c4c(c3c2c1)C(=O)NC4=O | Tyrosine-protein kinase ABL1 (ABL1, Homo sapiens, UniProt P00519, M351T) | binding | 1 µM | remaining binding | 68%
COc1ccc2oc(-c3ccc4nc(N)oc4c3)c/c(=N\c3ccccc3NC(=O)CCN)c2c1 | ABL1 Y253F | cell-free assay | 1 µM | remaining signal | 95%
C=CC(=O)N1CCC([C@@H]2CCNc3c(C(N)=O)c(-c4ccc(Oc5ccccc5)cc4)nn32)CC1 | ABL1 Q252H phosphorylated | enzyme activity, inhibitor | 1 µM | inhibition | 32%
CN1CCN(C(=O)c2ccc(NC(=O)Nc3ccc(N(C)c4ccnc(Nc5ccc(CS(C)(=O)=O)cc5)n4)cc3)cc2)CC1 | ABL1 non-phosphorylated | binding, competition with immobilised ligand | 1 µM | remaining binding | 9%
CCCCC(=O)Nc1ccc(-c2ccc3ncn(CCC)c(=O)c3c2)cn1 | ABL1 phosphorylated | binding, competition with immobilised ligand | 0.5 µM | remaining binding | 93%
CC#CC(=O)N1CCC[C@H]1c1nc(-c2ccc(C(=O)Nc3ccccn3)cc2)c2c(N)nccn12 | ABL1 Q252H phosphorylated | enzyme activity, inhibitor | 1 µM | inhibition | 39%
[2H]c1cc(C)c(NC(=O)c2cnc(Nc3cc(N4CC[C@@H](O)C4)nc(C)n3)s2)c(Cl)c1 | ABL1 | enzyme activity, inhibitor | 1 nM | inhibition | 87%
C[C@H]1CC[C@H](n2c3cnccc3c3cnc(Nc4ccc5c(n4)CCN(C(=O)CO)C5)nc32)CC1 | ABL1 Y253F | cell-free assay | 1 µM | remaining signal | 100%
Cc1nc(Nc2ncc(C(=O)Nc3c(C)cccc3Cl)s2)cc(N2CC[C@@H](N)C2)n1 | ABL1 | enzyme activity, inhibitor | 1 nM | inhibition | 93%
CO[C@@H]1[C@H](N(C)C(=O)c2ccccc2)C[C@H]2O[C@]1(C)n1c3ccccc3c3c4c(c5c6ccccc6n2c5c31)C(=O)NC4 | ABL1 phosphorylated | enzyme activity, inhibitor | 1 µM | inhibition | 31%
Cc1nc(Nc2ncc(C(=O)Nc3c(C)cccc3Cl)s2)cc(N2CC[C@H](O)C2)n1 | ABL1 | enzyme activity, inhibitor | 1 nM | inhibition | 86%
Cc1ccc(NC(=O)c2ccnc(C(F)(F)F)c2)cc1-c1cc(OCCO)nc(N2CCOCC2)c1 | ABL1 Y253F | binding | 1 µM | remaining binding | 100%
Cc1nc(Nc2ncc(C(=O)Nc3c(C)cccc3Cl)s2)cc(N2CCC(O)CC2)n1 | ABL1 | enzyme activity, inhibitor | 1 nM | inhibition | 83%
C1=C/COCc2cc(ccc2OCCN2CCCC2)Nc2nccc(n2)-c2cccc(c2)COC/1 | Tyrosine-protein kinase ABL1 (ABL1, Homo sapiens, UniProt P00519, Q252H) | binding | 0.1 µM | remaining binding | 15%
